For the first experiment, the target named is T1, Translocator protein (Rattus norvegicus, UniProt P16257). The experiment can be described thus: Displacement of [3H]-PK 11195 from peripheral (mitochondrial) benzodiazepine receptor (inactive). In outline: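 Male CD rat cortex (about 150 g) homogenized in ice-cold 50 mM PBS, pH 7.4, spun at 50000g for 10 min, and washed three times. 10 mg original wet tissue incubated with 1 nM [3H]PK 11195 and 8–12 drug concentrations (highest 10^-5 M) for 120 min at 4 °C. Nonspecific binding with 1 μM PK 11195. GF/B filtration, scintillation counting, triplicate points, IC50 by nonlinear curve fitting.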
T1 sequence (P16257 whole entry, looked up): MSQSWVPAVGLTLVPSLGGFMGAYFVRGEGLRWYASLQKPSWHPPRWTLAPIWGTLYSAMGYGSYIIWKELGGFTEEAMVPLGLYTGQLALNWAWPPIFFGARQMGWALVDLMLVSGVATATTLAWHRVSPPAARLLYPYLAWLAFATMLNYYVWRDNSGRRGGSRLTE
In general terms: Displacement assays read how much labelled ligand stays bound in the presence of the test substance.
Take `COc1ccc(C2=C(OC(=O)c3c(OC)cc(OC)cc3OC)c3cccn3-c3cc(C(F)(F)F)ccc3S2)cc1`: the IC50 – broadly, the concentration that inhibits the measured activity by half – is “Not Active”.

Consider `COc1ccc(C2=C(OC(=O)c3c(OC)cc(OC)cc3OC)c3cccn3-c3ccccc3S2)cc1`, for which the IC50 entry is recorded as “Not Active”.

For the compound `COc1ccc(C2=C(OC(=O)c3ccncc3)c3cccn3-c3ccccc3S2)cc1`, the IC50 entry is reported as “Not Active”.

For `COc1ccc(C2=C(OC(=O)c3cccnc3)c3cccn3-c3ccccc3S2)cc1`, the IC50 result is “Not Active”.

In the case of `O=C1c2cccn2-c2ccccc2S(=O)(=O)C1c1ccccc1` (centres undefined), the IC50 entry is listed as “Not Active”.

With `COc1ccc([C@H]2Sc3ccccc3-n3cccc3[C@H]2OC(C)=O)cc1`, the IC50 entry is listed as “Not Active”.

For `COc1ccc(C2=C(OC(=O)c3c(OC)cc(OC)cc3OC)c3cccn3-c3cc(Cl)ccc3S2)cc1`, the IC50 result is “Not Active”.

A further experiment has as its target T1, Translocator protein. The experiment can be described thus: Displacement of [3H]-PK 11195 from peripheral (mitochondrial) benzodiazepine receptor.
`O=C1CSc2ccccc2-n2cccc21` showed an IC50 of more than 14000 nM.

The compound `COc1ccc(C2=C(OC(C)=O)c3cccn3-c3ccccc3S2(=O)=O)cc1` gave an IC50 of 640 nM.

`O=C1c2cccn2-c2ccccc2[S+]([O-])C1c1ccccc1` (centres undefined) had an IC50 of 14700 nM.

In turn, `CC(=O)OC1=C(c2ccccc2)Sc2cc(Cl)ccc2-n2cccc21` yielded an IC50 of 230 nM.

Take `COc1ccc(C2=C(OC(C)=O)c3cccn3-c3ccccc3S2)cc1`: the IC50 was 34 nM.

Consider `CCC(=O)OC1=C(c2ccc(OC)cc2)Sc2ccccc2-n2cccc21`, for which the IC50 was 30 nM.

With `CCC(=O)OC1=C(c2ccccc2)Sc2ccc(Cl)cc2-n2cccc21`, the IC50 stood at 820 nM.

`CCC(=O)OC1=C(c2ccc(OC)cc2)Sc2ccc(C(F)(F)F)cc2-n2cccc21` had an IC50 of 2950 nM.

For the compound `COc1ccc(C2=C(OC(C)=O)c3cccn3-c3cccc(Cl)c3S2)cc1`, the IC50 came to 20 nM.

For `CC(=O)OC1=C(c2ccccc2)[S+]([O-])c2ccccc2-n2cccc21` (centres undefined), the IC50 was 690 nM.

For the compound `O=C1c2cccn2-c2ccccc2SC1c1ccccc1` (centres undefined), the IC50 is 1220 nM.

`CN(C)C(=O)OC1=C(c2ccccc2)Sc2ccccc2-n2cccc21` returned an IC50 of 9 nM.

For `COc1ccc(C2=C(OC(C)=O)c3cccn3-c3ccc(Cl)cc3S2)cc1`, the IC50 was 240 nM.

In the case of `CCC(=O)OC1=C(c2ccccc2)Sc2ccccc2-n2cccc21`, the IC50 was 67 nM.

In turn, `COc1ccc(C2=C(OC(=O)N(C)C)c3cccn3-c3ccccc3S2)cc1` displayed an IC50 of 9 nM.

`CCCC(=O)OC1=C(c2ccc(OC)cc2)[S+]([O-])c2ccccc2-n2cccc21` (centres undefined) gave an IC50 of 270 nM.

Take `CC(=O)OC1=C(c2ccccc2)Sc2c(Cl)cccc2-n2cccc21`: the IC50 is 8 nM.

As for `CCCC(=O)OC1=C(c2ccc(OC)cc2)Sc2ccccc2-n2cccc21`, the IC50 came to 28 nM.

`CCCC(=O)OC1=C(c2ccccc2)Sc2ccccc2-n2cccc21` displayed an IC50 of 22 nM.

Take `CCCCCC(=O)OC1=C(c2ccccc2)Sc2ccccc2-n2cccc21`: the IC50 was 23 nM.

For the compound `COc1ccc(C2Sc3ccccc3-n3cccc3C2=O)cc1` (centres undefined), the IC50 is 2090 nM.

As for `CC(=O)OC1=C(c2ccccc2)S(=O)(=O)c2ccccc2-n2cccc21`, the IC50 was determined as 1140 nM.

The compound `CS(=O)(=O)OC1=C(c2ccccc2)Sc2ccccc2-n2cccc21` came in with an IC50 of 60 nM.

Turning to `CC(=O)OC1=C(c2ccccc2)Sc2ccc(Cl)cc2-n2cccc21`, the IC50 was determined as 560 nM.

Regarding `COc1ccc(C2=C(OC(C)=O)c3cccn3-c3cc(C(F)(F)F)ccc3S2)cc1`, the IC50 worked out at 4530 nM.

`COc1ccc(C2=C(OC(C)=O)c3cccn3-c3cc(Cl)ccc3S2)cc1` gave an IC50 of 650 nM.

In turn, `CCCCC(=O)OC1=C(c2ccccc2)Sc2ccccc2-n2cccc21` had an IC50 of 48 nM.

`CCC(=O)OC1=C(c2ccc(OC)cc2)Sc2ccc(Cl)cc2-n2cccc21` showed an IC50 of 490 nM.

`COc1ccc(C2Sc3ccc(C(F)(F)F)cc3-n3cccc3C2=O)cc1` (centres undefined) gave an IC50 of 6210 nM.

Turning to `COc1ccc(C2=C(OC(=O)N(C)C)c3cccn3-c3cc(Cl)ccc3S2)cc1`, the IC50 was 170 nM.

Compound `COc1ccc(C2=C(OC(C)=O)c3cccn3-c3ccccc3[S+]2[O-])cc1` (centres undefined) registered an IC50 of 2090 nM.

Regarding `COc1ccc(C2C(=O)c3cccn3-c3ccccc3[S+]2[O-])cc1` (centres undefined), the IC50 amounted to 23000 nM.

As for `COc1ccc(C2Sc3ccc(Cl)cc3-n3cccc3C2=O)cc1` (centres undefined), the IC50 was 1410 nM.

With `CC(=O)OC1=C(c2ccccc2)Sc2ccccc2-n2cccc21`, the IC50 is 20 nM.

As for `COc1ccc(C2=C(OC(C)=O)c3cccn3-c3cc(OC)ccc3S2)cc1`, the IC50 was determined as 1810 nM.

For the compound `COc1ccc(C2=C(OS(C)(=O)=O)c3cccn3-c3ccccc3S2)cc1`, the IC50 turned out to be 95 nM.

Turning to `COc1ccc(C2=C(OC(=O)N(C)C)c3cccn3-c3cc(C(F)(F)F)ccc3S2)cc1`, the IC50 amounted to 290 nM.

Source of the values: ChEMBL document CHEMBL1127506, “Novel ligands specific for mitochondrial benzodiazepine receptors: 6-arylpyrrolo[2,1-d][1,5]benzothiazepine derivatives. Synthesis, structure-activity relationships, and molecular modeling studies” (J Med Chem, 1994).
